≈ marks a conversion by molar mass, not a printed value. One block for each compound: values may come before it. Bridge positions count the residues as written; N and C are the ends. Square brackets hold non-standard residues; d marks the D form. Peptide text beside a SMILES is read from it. * marks the point of attachment. Decanoyl = CCCCCCCCCC(=O)*; Dab = NCC[C@H](N)C(=O)O
How the values were obtained:
Type in all cases: functional
Citrobacter freundii = assay: Antibacterial activity against Citrobacter freundii ATCC 8090 by CLSI M7-A7 agar dilution method
Escherichia coli [1] = assay: Antibacterial activity against Escherichia coli IH3080 by CLSI M7-A7 agar dilution method
Klebsiella pneumoniae [2] = assay: Antibacterial activity against Klebsiella pneumoniae by CLSI M7-A7 agar dilution method
Procedure, shortened: (§1)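 Agar dilution on Mueller-Hinton agar with test substance at 0.25 to 32 μg/ml in twofold steps. Spots of about 10^4 CFU applied with a multipoint inoculator.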

Escherichia coli [3] = assay: Antibacterial activity against Escherichia coli IH3080 assessed as growth inhibition at 10 ug after 18 hrs by […] in presence of 1 ug/ml rifampin
Staphylococcus aureus = assay: Antibacterial activity against Staphylococcus aureus ATCC 25923 by CLSI M7-A7 agar dilution method; procedure, shortened: as §1
Escherichia coli [4] = assay: Antibacterial activity against Escherichia coli by CLSI M7-A7 agar dilution method; procedure, shortened: as §1
Escherichia coli [5] = assay: Antibacterial activity against Escherichia coli ATCC […] by CLSI M7-A7 agar dilution method
Escherichia coli [6] = assay: Antibacterial activity against Escherichia coli SC 9253 by CLSI M7-A7 agar dilution method; procedure, shortened: as §1
Acinetobacter baumannii [7] = assay: Antibacterial activity against Acinetobacter baumannii by CLSI M7-A7 agar dilution method
Enterobacter cloacae [8] = assay: Antibacterial activity against Enterobacter cloacae ATCC 23355 by CLSI M7-A7 agar dilution method
Serratia marcescens = assay: Antibacterial activity against Serratia marcescens ATCC 8100 by CLSI M7-A7 agar dilution method; procedure, shortened: as §1
Klebsiella oxytoca [9] = assay: Antibacterial activity against Klebsiella oxytoca CCUG51683 by CLSI M7-A7 agar dilution method; procedure, shortened: as §1
Escherichia coli [10] = assay: Antibacterial activity against Escherichia coli IH3080 assessed as growth inhibition at 10 ug after 18 hrs by […]
Candida albicans = assay: Antibacterial activity against Candida albicans ATCC 28366 by CLSI M7-A7 agar dilution method
Enterobacter cloacae [11] = assay: Antibacterial activity against Enterobacter cloacae CCUG52947 by CLSI M7-A7 agar dilution method
Enterobacter cloacae [12] = assay: Antibacterial activity against Enterobacter cloacae by CLSI M7-A7 agar dilution method
Escherichia coli [13] = assay: Antibacterial activity against Escherichia coli SC 9252 by CLSI M7-A7 agar dilution method
Acinetobacter baumannii [14] = assay: Antibacterial activity against Acinetobacter baumannii ATCC 19606 by CLSI M7-A7 agar dilution method
Pseudomonas aeruginosa [15] = assay: Antibacterial activity against Pseudomonas aeruginosa ATCC 27853 by CLSI M7-A7 agar dilution method; procedure, shortened: as §1
Klebsiella pneumoniae [16] = assay: Antibacterial activity against Klebsiella pneumoniae CCUG45421 by CLSI M7-A7 agar dilution method; procedure, shortened: as §1
Klebsiella oxytoca [17] = assay: Antibacterial activity against Klebsiella oxytoca ATCC 13182 by CLSI M7-A7 agar dilution method; procedure, shortened: as §1
Escherichia coli [18] = assay: Antibacterial activity against Escherichia coli ATCC […] by Etest method in presence of 4 ug/ml NAB7064
Escherichia coli [19] = assay: Antibacterial activity against Escherichia coli IH3080 by Etest method in presence of 2 ug/ml NAB7062
Klebsiella pneumoniae [20] = assay: Antibacterial activity against Klebsiella pneumoniae ATCC 13883 by Etest method in presence of NAB7061
Procedure, shortened: (§2)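 MICs of the antibiotic taken from E-strips on Mueller-Hinton agar, run both with and without peptide. […] Inoculum was prepared per the strip manufacturer, matching CLSI M2-A9.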

Escherichia coli [21] = assay: Antibacterial activity against Escherichia coli IH3080 by Etest method in presence of 1 ug/ml NAB7061
Enterobacter cloacae [22] = assay: Ratio of the MIC for Enterobacter cloacae ATCC 23355 in the absence of NAB7061 to MIC for Enterobacter cloacae ATCC 23355 […] in the presence of 4 ug/ml of NAB7061
Enterobacter cloacae [23] = assay: Antibacterial activity against Enterobacter cloacae ATCC 23355 […] by Etest method in presence of 4 ug/ml NAB7064
Enterobacter cloacae [24] = assay: Antibacterial activity against Enterobacter cloacae ATCC 23355 by Etest method
Procedure, shortened: (§3)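 E-strip MIC on Mueller-Hinton agar without added peptide; inoculum per manufacturer, matching CLSI M2-A9.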

Enterobacter cloacae [25] = assay: Antibacterial activity against Enterobacter cloacae ATCC 23355 […] by Etest method in presence of 2 ug/ml NAB7062
Klebsiella pneumoniae [26] = assay: Antibacterial activity against Klebsiella pneumoniae ATCC 13883 by Etest method; procedure, shortened: as §2
Escherichia coli [27] = assay: Antibacterial activity against Escherichia coli IH3080 by Etest method in presence of NAB7061
Klebsiella pneumoniae [28] = assay: Ratio of the MIC for Klebsiella pneumoniae ATCC 13883 in the absence of NAB7061 to MIC for Klebsiella pneumoniae ATCC 13883 in the presence of 4 ug/ml of NAB7061
Escherichia coli [29] = assay: Antibacterial activity against Escherichia coli ATCC 25992 by Etest method; procedure, shortened: as §3
Enterobacter cloacae [30] = assay: Antibacterial activity against Enterobacter cloacae ATCC 23355 […] by Etest method in presence of NAB7061
Escherichia coli [31] = assay: Antibacterial activity against Escherichia coli IH3080 by Etest method; procedure, shortened: as §3
Enterobacter cloacae [32] = assay: Antibacterial activity against Enterobacter cloacae ATCC 23355 […] by Etest method in presence of 1 ug/ml NAB7061
Klebsiella pneumoniae [33] = assay: Antibacterial activity against Klebsiella pneumoniae ATCC 13883 by Etest method in presence of 1 ug/ml NAB7061; procedure, shortened: as §2
Escherichia coli [34] = assay: Ratio of the MIC for Escherichia coli IH3080 in the absence of NAB7061 to MIC for Escherichia coli IH3080 in the presence of 4 ug/ml of NAB7061
Escherichia coli [35] = assay: Antibacterial activity against Escherichia coli IH3080 by Etest method in presence of 4 ug/ml NAB7064
Klebsiella pneumoniae [36] = assay: Antibacterial activity against Klebsiella pneumoniae ATCC 13883 by Etest method in presence of 2 ug/ml NAB7061; procedure, shortened: as §2
Escherichia coli [37] = assay: Antibacterial activity against Escherichia coli ATCC […] by Etest method in presence of 2 ug/ml NAB7062
Klebsiella pneumoniae [38] = assay: Antibacterial activity against Klebsiella pneumoniae ATCC 13883 by Etest method in presence of 4 ug/ml NAB7061; procedure, shortened: as §2
Escherichia coli [39] = assay: Antibacterial activity against Escherichia coli ATCC […] by Etest method in presence of NAB7061
Escherichia coli [40] = assay: Antibacterial activity against Escherichia coli ATCC […] by Etest method in presence of 1 ug/ml NAB7061
Escherichia coli [41] = assay: Ratio of the MIC for Escherichia coli ATCC 25992 in the absence of NAB7061 to MIC for Escherichia coli ATCC 25992 in the presence of 4 ug/ml of NAB7061
Acinetobacter baumannii [42] = assay: (§4) Antibacterial activity against Acinetobacter baumannii ATCC 19606 by Etest method in presence of […] NAB739
Acinetobacter baumannii [43] = assay: Antibacterial activity against Acinetobacter baumannii F264 by Etest method; procedure, shortened: as §3
Acinetobacter baumannii [44] = assay: (§5) Antibacterial activity against Acinetobacter baumannii F264 by Etest method in presence of […] NAB739
Acinetobacter baumannii [45] = assay: Antibacterial activity against Acinetobacter baumannii ATCC 19606 by Etest method in presence of 1 ug/ml NAB739
Acinetobacter baumannii [46] = assay: Antibacterial activity against Acinetobacter baumannii ATCC 19606 by Etest method in presence of 0.5 ug/ml NAB739
Pseudomonas aeruginosa [47] = assay: Antibacterial activity against Pseudomonas aeruginosa ATCC 27853by Etest method in presence of 2 ug/ml NAB739
Pseudomonas aeruginosa [48] = assay: (§6) Antibacterial activity against Pseudomonas aeruginosa ATCC 27853by Etest method in presence of […] NAB739
Acinetobacter baumannii [49] = assay: as §5; remark: listed apart in the source
Pseudomonas aeruginosa [50] = assay: Antibacterial activity against Pseudomonas aeruginosa ATCC 27853by Etest method; procedure, shortened: as §2
Acinetobacter baumannii [51] = assay: Antibacterial activity against Acinetobacter baumannii ATCC 19606 by Etest method
Pseudomonas aeruginosa [52] = assay: Antibacterial activity against Pseudomonas aeruginosa ATCC 27853by Etest method in presence of 1 ug/ml NAB739; procedure, shortened: as §2
Acinetobacter baumannii [53] = assay: Antibacterial activity against Acinetobacter baumannii F264 by Etest method in presence of 1 ug/ml NAB739
Pseudomonas aeruginosa [54] = assay: Antibacterial activity against Pseudomonas aeruginosa ATCC 27853by Etest method in presence of 0.5 ug/ml NAB739; procedure, shortened: as §2
Acinetobacter baumannii [55] = assay: Antibacterial activity against Acinetobacter baumannii F264 by Etest method in presence of 0.5 ug/ml NAB739
Acinetobacter baumannii [56] = assay: Antibacterial activity against Acinetobacter baumannii ATCC 19606 by Etest method in presence of NAB739
Acinetobacter baumannii [57] = assay: as §4; remark: listed apart in the source
Pseudomonas aeruginosa [58] = assay: as §6; remark: listed apart in the source
Acinetobacter baumannii [59] = assay: Antibacterial activity against Acinetobacter baumannii F264 by Etest method in presence of NAB739

MIC (Citrobacter freundii): 2 µg/mL (≈ 1.81 µM)
MIC (Escherichia coli [1]): 2 µg/mL (≈ 1.81 µM)
MIC (Klebsiella pneumoniae [2]): 2 µg/mL (≈ 1.81 µM)
MIC (Staphylococcus aureus): > 32 µg/mL
MIC (Escherichia coli [4]): 1 µg/mL (≈ 0.906 µM)
MIC (Escherichia coli [5]): 2 µg/mL (≈ 1.81 µM)
MIC (Escherichia coli [6]): 16 µg/mL (≈ 14.5 µM)
MIC (Acinetobacter baumannii [7]): 2 µg/mL (≈ 1.81 µM)
MIC (Enterobacter cloacae [8]): 2 µg/mL (≈ 1.81 µM)
MIC (Serratia marcescens): > 32 µg/mL
MIC (Klebsiella oxytoca [9]): 2 µg/mL (≈ 1.81 µM)
MIC (Candida albicans): > 32 µg/mL
MIC (Enterobacter cloacae [11]): 2 µg/mL (≈ 1.81 µM)
MIC (Enterobacter cloacae [12]): 2 µg/mL (≈ 1.81 µM)
MIC (Escherichia coli [13]): 8 µg/mL (≈ 7.24 µM)
MIC (Acinetobacter baumannii [14]): 4 µg/mL (≈ 3.62 µM)
MIC (Pseudomonas aeruginosa [15]): 4 µg/mL (≈ 3.62 µM)
MIC (Klebsiella pneumoniae [16]): 4 µg/mL (≈ 3.62 µM)
MIC (Klebsiella oxytoca [17]): 2 µg/mL (≈ 1.81 µM)
SMILES: CCCCCCCCCC(=O)N[C@H](C(=O)N[C@H](CO)C(=O)N[C@H]1CCNC(=O)[C@H]([C@@H](C)O)NC(=O)[C@H](CCN)NC(=O)[C@H](CCN)NC(=O)[C@H](CC(C)C)NC(=O)[C@@H](Cc2ccccc2)NC(=O)[C@H](CCN)NC1=O)[C@@H](C)O (Decanoyl-T[dS][Dab][Dab][dF]L[Dab][Dab]T; lactam 3-C)
inhibition zone (IZ) (Escherichia coli [3]): 150 mm2
inhibition zone (IZ) (Escherichia coli [10]): 130 mm2

MIC (Escherichia coli [18]): 1.5 µg/mL
MIC (Escherichia coli [19]): 12 µg/mL
MIC (Klebsiella pneumoniae [20]): ≤ 0.167 µg/mL
MIC (Escherichia coli [21]): 16 µg/mL
MIC (Enterobacter cloacae [23]): 0.19 µg/mL
MIC (Enterobacter cloacae [24]): 48 µg/mL (≈ 95.9 µM)
MIC (Enterobacter cloacae [25]): 8 µg/mL
MIC (Klebsiella pneumoniae [26]): 64 µg/mL (≈ 128 µM)
MIC (Escherichia coli [27]): 0.146 µg/mL
MIC (Escherichia coli [29]): 256 µg/mL (≈ 511 µM)
MIC (Enterobacter cloacae [30]): 0.293 µg/mL
MIC (Escherichia coli [31]): 128 µg/mL (≈ 256 µM)
MIC (Enterobacter cloacae [32]): 24 µg/mL
MIC (Klebsiella pneumoniae [33]): 24 µg/mL
MIC (Escherichia coli [35]): 1.5 µg/mL
MIC (Klebsiella pneumoniae [36]): 12 µg/mL
MIC (Escherichia coli [37]): 4 µg/mL
MIC (Klebsiella pneumoniae [38]): 2 µg/mL
MIC (Escherichia coli [40]): 16 µg/mL
SMILES: C/C(=C\C(=O)OCCCCCCCCC(=O)O)C[C@@H]1OC[C@H](C[C@@H]2O[C@H]2[C@@H](C)[C@H](C)O)[C@@H](O)[C@H]1O [MUPIROCIN]
Ratio (Enterobacter cloacae [22]): 250
Ratio (Klebsiella pneumoniae [28]): 24
Ratio (Escherichia coli [34]): 64
fractional inhibitory concentration index (FICI) (Escherichia coli [39]): 0.127
Ratio (Escherichia coli [41]): 64

SMILES: C[C@@H](O)[C@H]1C(=O)N2C(C(=O)O)=C(S[C@@H]3CN[C@H](C(=O)N(C)C)C3)[C@H](C)[C@H]12 [MEROPENEM]
MIC (Acinetobacter baumannii [42]): 0.5 µg/mL
MIC (Acinetobacter baumannii [43]): > 32 µg/mL
MIC (Acinetobacter baumannii [44]): 6 µg/mL
MIC (Acinetobacter baumannii [45]): 0.125 µg/mL
MIC (Acinetobacter baumannii [46]): 0.25 µg/mL
MIC (Pseudomonas aeruginosa [47]): 0.25 µg/mL
MIC (Pseudomonas aeruginosa [48]): 0.25 µg/mL
MIC (Acinetobacter baumannii [49]): 32 µg/mL
MIC (Pseudomonas aeruginosa [50]): 0.25 µg/mL (≈ 0.652 µM)
MIC (Acinetobacter baumannii [51]): 1 µg/mL (≈ 2.61 µM)
MIC (Pseudomonas aeruginosa [52]): 0.25 µg/mL
MIC (Acinetobacter baumannii [53]): 0.38 µg/mL
MIC (Pseudomonas aeruginosa [54]): 0.25 µg/mL
MIC (Acinetobacter baumannii [55]): 1 µg/mL
fractional inhibitory concentration index (FICI) (Acinetobacter baumannii [56]): 0.5
MIC (Acinetobacter baumannii [57]): 1 µg/mL
MIC (Pseudomonas aeruginosa [58]): 0.25 µg/mL
fractional inhibitory concentration index (FICI) (Acinetobacter baumannii [59]): 0.281

Reference: ChEMBL document CHEMBL1671867, “Novel polymyxin derivatives carrying only three positive charges are effective antibacterial agents” (Antimicrob Agents Chemother, 2008)
